ChEMBL document CHEMBL1149451, “Design, synthesis, and biological evaluation of 3,4-diarylmaleimides as angiogenesis inhibitors” (J Med Chem, 2006)
Activity calls are given as the source filed them. The calls are words filed in the database; no cut-off is given here.

Tests used:
[1] = target: T1, CDK6/cyclin D1 (Homo sapiens) (UniProt P24385+Q00534); assay: Inhibition of human CDK6/cycD1 expressed in Sf9 cells at 100 uM; values are per cent of control
[2] = target: Receptor tyrosine-protein kinase erbB-2 (Homo sapiens) (UniProt P04626); assay: Inhibition of human ERBB2 expressed in Sf9 cells at 100 uM; values are per cent of control
[3] = target: T2, Protein kinase C iota type (Homo sapiens) (UniProt P41743); assay: Inhibition of human PKC iota expressed in Sf9 cells at 100 uM; values are per cent of control
T2 sequence (whole entry): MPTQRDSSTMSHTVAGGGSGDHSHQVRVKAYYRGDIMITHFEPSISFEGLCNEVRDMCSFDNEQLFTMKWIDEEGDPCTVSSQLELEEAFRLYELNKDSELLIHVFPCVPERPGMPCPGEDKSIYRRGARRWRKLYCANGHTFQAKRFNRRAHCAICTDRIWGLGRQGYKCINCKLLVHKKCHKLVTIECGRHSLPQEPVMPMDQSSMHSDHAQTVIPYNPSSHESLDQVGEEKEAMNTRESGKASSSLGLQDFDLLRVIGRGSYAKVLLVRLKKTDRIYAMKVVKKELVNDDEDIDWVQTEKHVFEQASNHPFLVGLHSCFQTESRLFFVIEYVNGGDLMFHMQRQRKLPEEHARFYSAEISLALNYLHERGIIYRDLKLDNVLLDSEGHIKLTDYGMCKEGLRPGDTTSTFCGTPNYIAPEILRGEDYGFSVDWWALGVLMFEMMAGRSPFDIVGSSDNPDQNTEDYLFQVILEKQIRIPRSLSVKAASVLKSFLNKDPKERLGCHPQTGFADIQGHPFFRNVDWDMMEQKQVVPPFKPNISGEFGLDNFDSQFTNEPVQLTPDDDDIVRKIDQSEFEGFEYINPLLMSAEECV

[4] = target: T3, Vascular endothelial growth factor receptor 2 (Homo sapiens, UniProt P35968); assay: Inhibition of human VEGFR2 expressed in Sf9 cells at 10 uM; values are per cent of control
[5] = target: Angiopoietin-1 receptor (Homo sapiens) (UniProt Q02763); assay: Inhibition of human TIE2 expressed in Sf9 cells at 10 uM; conditions: values are per cent of control
Outline: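 Sf9-expressed recombinant GST- or His-tagged kinase, affinity-purified. Substrates: Rb-CTF for CDK1/4/6, histone H1 for CDK2, poly(Glu,Tyr)4:1 for ERBB2/TIE2. Single replicate, 1% DMSO final, 80 min at 30 °C.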

[6] = target: Angiopoietin-1 receptor (Homo sapiens) (UniProt Q02763); assay: Inhibition of human TIE2 expressed in Sf9 cells at 100 uM; values are per cent of control
[7] = target: T1, CDK6/cyclin D1 (Homo sapiens); assay: Inhibition of human CDK6/cycD1 expressed in Sf9 cells at 10 uM; values are per cent of control
Tubulin (Sus scrofa) = Tubulin (Sus scrofa) (UniProt P02554+P02550); assay: Inhibition of tubulin polymerization in porcine brain upto 10 uM
Outline: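 Microtubule protein isolated from porcine brain, 1 mg/mL, polymerized 20 min at 37 °C in PIPES buffer with 10 mM GTP, pH 6.8. Turbidity followed at 360 nm; assembly compared with an effector-free control.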

[8] = target: Protein kinase C alpha type (Mus musculus) (UniProt P20444); assay: Inhibition of mouse PKC alpha expressed in Sf9 cells at 10 uM; values are per cent of control
[9] = target: T4, Protein kinase C epsilon type (Mus musculus) (UniProt P16054); assay: Inhibition of mouse PKC epsilon expressed in Sf9 cells at 10 uM; values are per cent of control
T4 sequence (whole entry): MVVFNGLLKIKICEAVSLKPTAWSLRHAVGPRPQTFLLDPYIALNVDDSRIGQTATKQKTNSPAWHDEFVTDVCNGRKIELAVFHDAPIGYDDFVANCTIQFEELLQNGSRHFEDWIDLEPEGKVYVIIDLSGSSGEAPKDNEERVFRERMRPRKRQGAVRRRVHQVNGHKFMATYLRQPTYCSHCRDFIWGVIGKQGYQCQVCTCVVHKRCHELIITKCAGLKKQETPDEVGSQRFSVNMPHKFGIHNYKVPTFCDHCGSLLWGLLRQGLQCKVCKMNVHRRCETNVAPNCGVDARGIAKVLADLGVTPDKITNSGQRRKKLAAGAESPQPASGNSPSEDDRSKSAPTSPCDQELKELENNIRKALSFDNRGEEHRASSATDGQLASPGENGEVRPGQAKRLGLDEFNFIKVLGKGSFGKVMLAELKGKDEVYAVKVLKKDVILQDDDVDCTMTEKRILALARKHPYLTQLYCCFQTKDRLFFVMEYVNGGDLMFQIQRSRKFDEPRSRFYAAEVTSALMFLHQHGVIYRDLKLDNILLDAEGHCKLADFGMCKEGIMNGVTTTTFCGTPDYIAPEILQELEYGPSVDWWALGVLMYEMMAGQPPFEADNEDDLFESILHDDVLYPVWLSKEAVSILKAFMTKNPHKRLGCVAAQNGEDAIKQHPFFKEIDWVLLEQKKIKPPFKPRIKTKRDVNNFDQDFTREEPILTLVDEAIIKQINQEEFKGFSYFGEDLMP

[10] = target: Cyclin-dependent kinase 2/cyclin E (Homo sapiens) (UniProt P24864+P24941+O96020); assay: Inhibition of human CDK2/cycE expressed in Sf9 cells at 100 uM; values are per cent of control
[11] = target: T2, Protein kinase C iota type (Homo sapiens); assay: Inhibition of human PKC iota expressed in Sf9 cells at 10 uM; values are per cent of control
[12] = target: Receptor tyrosine-protein kinase erbB-2 (Homo sapiens) (UniProt P04626); assay: Inhibition of human ERBB2 expressed in Sf9 cells at 10 uM; values are per cent of control
[13] = target: Protein kinase C alpha type (Mus musculus) (UniProt P20444); assay: Inhibition of mouse PKC alpha expressed in Sf9 cells at 100 uM; conditions: values are per cent of control
[14] = target: Protein kinase C gamma type (Rattus norvegicus) (UniProt P63319); assay: Inhibition of rat PKC gamma expressed in Sf9 cells at 100 uM; conditions: values are per cent of control
[15] = target: T3, Vascular endothelial growth factor receptor 2; assay: Inhibition of human VEGFR2 expressed in Sf9 cells at 100 uM; values are per cent of control
[16] = target: T4, Protein kinase C epsilon type (Mus musculus); assay: Inhibition of mouse PKC epsilon expressed in Sf9 cells at 100 uM; conditions: values are per cent of control

Chain of Tubulin (Sus scrofa) (P02550 whole entry, looked up): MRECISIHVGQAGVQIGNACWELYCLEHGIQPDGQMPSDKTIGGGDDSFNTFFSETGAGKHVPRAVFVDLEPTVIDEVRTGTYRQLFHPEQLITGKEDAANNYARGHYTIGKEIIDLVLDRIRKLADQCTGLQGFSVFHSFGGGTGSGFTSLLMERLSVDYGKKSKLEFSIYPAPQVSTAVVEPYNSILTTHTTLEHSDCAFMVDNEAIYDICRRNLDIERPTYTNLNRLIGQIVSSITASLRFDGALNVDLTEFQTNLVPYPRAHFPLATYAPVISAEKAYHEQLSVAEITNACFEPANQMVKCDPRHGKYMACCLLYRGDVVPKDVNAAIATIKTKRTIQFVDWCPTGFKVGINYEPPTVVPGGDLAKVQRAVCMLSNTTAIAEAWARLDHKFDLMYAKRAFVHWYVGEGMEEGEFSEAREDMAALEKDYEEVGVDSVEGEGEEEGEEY
Chain of Tubulin (Sus scrofa) (P02554 whole entry, looked up): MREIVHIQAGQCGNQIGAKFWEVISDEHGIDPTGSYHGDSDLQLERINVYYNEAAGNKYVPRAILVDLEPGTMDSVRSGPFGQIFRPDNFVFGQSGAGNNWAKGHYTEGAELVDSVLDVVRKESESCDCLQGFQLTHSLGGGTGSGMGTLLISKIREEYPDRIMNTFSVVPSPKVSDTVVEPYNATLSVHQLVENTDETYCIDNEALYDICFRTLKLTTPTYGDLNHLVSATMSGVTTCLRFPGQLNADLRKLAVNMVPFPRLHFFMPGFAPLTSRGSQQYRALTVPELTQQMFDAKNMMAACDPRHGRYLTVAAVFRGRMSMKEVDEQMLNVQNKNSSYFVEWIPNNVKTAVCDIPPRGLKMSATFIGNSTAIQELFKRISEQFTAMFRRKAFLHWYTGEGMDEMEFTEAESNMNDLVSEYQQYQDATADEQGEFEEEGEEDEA
Chain of Angiopoietin-1 receptor (Homo sapiens) (Q02763 whole entry): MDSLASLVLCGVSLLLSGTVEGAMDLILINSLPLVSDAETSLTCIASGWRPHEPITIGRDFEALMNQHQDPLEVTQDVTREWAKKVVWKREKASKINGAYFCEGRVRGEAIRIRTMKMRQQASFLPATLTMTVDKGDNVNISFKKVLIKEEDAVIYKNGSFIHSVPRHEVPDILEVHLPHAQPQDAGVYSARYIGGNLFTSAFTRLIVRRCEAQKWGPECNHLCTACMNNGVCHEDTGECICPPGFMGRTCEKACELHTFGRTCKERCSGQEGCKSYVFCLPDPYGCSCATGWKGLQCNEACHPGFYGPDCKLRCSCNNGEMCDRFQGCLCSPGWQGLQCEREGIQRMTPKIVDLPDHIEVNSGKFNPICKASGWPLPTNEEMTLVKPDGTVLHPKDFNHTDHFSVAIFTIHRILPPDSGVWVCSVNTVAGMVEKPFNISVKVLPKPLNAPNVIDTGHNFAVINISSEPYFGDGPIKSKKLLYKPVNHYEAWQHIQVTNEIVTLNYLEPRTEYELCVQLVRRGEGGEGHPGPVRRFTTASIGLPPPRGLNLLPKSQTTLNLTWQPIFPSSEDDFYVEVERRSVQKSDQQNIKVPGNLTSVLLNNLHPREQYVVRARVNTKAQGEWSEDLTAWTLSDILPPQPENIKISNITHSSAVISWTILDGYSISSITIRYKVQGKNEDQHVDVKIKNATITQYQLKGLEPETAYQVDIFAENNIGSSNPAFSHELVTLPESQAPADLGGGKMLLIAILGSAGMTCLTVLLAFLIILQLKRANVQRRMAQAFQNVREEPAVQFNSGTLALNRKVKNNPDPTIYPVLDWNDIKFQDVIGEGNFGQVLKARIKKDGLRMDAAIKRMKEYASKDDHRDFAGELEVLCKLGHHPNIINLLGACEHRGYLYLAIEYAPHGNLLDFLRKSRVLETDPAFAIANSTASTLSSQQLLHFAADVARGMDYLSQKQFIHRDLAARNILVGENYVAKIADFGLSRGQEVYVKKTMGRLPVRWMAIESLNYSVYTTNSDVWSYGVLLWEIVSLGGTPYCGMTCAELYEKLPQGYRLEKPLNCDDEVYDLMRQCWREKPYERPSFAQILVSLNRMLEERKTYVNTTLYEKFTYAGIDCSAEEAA
T3 sequence (P35968 whole entry): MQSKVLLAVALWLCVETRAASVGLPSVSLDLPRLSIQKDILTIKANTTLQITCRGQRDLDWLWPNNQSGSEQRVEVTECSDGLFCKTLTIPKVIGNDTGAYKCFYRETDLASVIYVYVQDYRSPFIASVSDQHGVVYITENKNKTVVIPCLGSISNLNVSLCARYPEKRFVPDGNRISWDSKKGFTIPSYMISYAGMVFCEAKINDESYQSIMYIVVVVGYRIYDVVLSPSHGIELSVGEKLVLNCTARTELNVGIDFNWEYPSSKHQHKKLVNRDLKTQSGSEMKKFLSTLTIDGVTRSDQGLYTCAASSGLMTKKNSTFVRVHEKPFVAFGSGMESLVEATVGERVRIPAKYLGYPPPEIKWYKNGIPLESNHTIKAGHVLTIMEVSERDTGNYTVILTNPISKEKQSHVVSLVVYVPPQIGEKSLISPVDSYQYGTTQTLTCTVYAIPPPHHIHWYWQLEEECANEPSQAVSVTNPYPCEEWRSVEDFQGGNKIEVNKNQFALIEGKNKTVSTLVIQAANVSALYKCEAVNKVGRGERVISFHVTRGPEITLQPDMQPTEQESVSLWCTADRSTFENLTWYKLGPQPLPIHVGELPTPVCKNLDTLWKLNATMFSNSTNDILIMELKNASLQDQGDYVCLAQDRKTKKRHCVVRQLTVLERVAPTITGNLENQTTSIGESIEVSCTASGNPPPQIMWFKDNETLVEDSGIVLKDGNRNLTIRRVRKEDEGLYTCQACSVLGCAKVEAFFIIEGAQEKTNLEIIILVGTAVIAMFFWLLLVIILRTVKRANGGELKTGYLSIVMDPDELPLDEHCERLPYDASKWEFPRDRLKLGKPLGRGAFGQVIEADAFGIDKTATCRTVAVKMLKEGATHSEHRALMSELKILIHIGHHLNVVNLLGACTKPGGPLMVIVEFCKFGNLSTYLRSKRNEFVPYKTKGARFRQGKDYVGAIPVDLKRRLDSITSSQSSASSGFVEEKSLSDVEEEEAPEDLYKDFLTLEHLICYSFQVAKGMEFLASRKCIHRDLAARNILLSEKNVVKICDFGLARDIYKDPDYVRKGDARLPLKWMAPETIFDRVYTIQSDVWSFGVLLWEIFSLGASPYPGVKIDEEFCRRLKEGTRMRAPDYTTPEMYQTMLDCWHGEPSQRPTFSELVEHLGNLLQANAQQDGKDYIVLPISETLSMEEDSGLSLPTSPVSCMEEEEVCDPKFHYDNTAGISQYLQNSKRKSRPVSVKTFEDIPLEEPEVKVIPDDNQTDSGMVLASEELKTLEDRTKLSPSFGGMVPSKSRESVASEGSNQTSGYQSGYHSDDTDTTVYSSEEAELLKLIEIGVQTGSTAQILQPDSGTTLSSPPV

| Compound | residual activity [1] | residual activity [2] | residual activity [3] | residual activity [4] | residual activity [5] | residual activity [6] | residual activity [7] | inhibition (Tubulin (Sus scrofa)) | residual activity [8] | residual activity [9] | residual activity [10] | residual activity [11] | residual activity [12] | residual activity [13] | residual activity [14] | residual activity [15] | residual activity [16] |
| --- | --- | --- | --- | --- | --- | --- | --- | --- | --- | --- | --- | --- | --- | --- | --- | --- | --- |
| O=C1NC(=O)C(c2ccccc2)=C1c1ccccc1 | 65% | 94% | 96% | 81% | 99% | 10% | 53% | inactive | 82% | 98% | 93% | 97% | 100% | 102% | 105% | 88% | 98% |
| COc1ccc(C2=C(c3ccc(OC)cc3)C(=O)NC2=O)cc1 | 100% | 86% | 85% | 100% | 109% | 12% | 96% | inactive | 94% | 98% | 103% | 95% | 88% | 96% | 113% | 93% | 82% |
| COc1ccc(C2=C(c3cc(OC)c(OC)c(OC)c3)C(=O)NC2=O)cc1O | 86% | 85% | 93% | 19% | 101% | 85% | 70% |  | 61% | 73% | 84% | 103% | 99% | 69% | 101% | 32% | 95% |
| COc1ccc(C2=C(c3ccccc3)C(=O)NC2=O)cc1OC | 79% | 79% | 87% | 86% | 100% | 98% | 89% | inactive | 85% | 105% | 82% | 94% | 87% | 86% | 96% | 71% | 83% |
| COc1ccc(C2=C(c3ccccc3)C(=O)NC2=O)cc1 | 87% | 97% | 86% | 94% | 101% | 12% | 81% | inactive | 86% | 127% | 95% | 102% | 85% | 105% | 117% | 101% | 94% |

The remaining lines, values ahead:

| residual activity [1] | residual activity [2] | residual activity [3] | residual activity [4] | residual activity [5] | residual activity [6] | residual activity [7] | inhibition (Tubulin (Sus scrofa)) | residual activity [8] | residual activity [9] | residual activity [10] | residual activity [11] | residual activity [12] | residual activity [13] | residual activity [14] | residual activity [15] | residual activity [16] | Compound |
| --- | --- | --- | --- | --- | --- | --- | --- | --- | --- | --- | --- | --- | --- | --- | --- | --- | --- |
| 91% | 78% | 82% | 55% | 103% | 10% | 69% | inactive | 79% | 94% | 88% | 99% | 92% | 91% | 103% | 64% | 91% | COc1cc(C2=C(c3ccccc3)C(=O)NC2=O)cc(OC)c1OC |
| 71% | 93% | 101% | 17% | 116% | 77% | 80% | inactive | 62% | 62% | 71% | 92% | 91% | 67% | 93% | 16% | 61% | COc1cc(C2=C(c3cc[nH]c3)C(=O)NC2=O)cc(OC)c1OC |
| 78% | 80% | 104% | 45% | 108% | 92% | 79% | inactive | 90% | 108% | 89% | 97% | 78% | 85% | 109% | 43% | 68% | COc1ccc(C2=C(c3cc(OC)c(OC)c(OC)c3)C(=O)NC2=O)cc1 |
